Values after ≈ are worked out from the molar mass of the structure shown.
Assays:
Pichia kudriavzevii [1] = test: Antifungal activity against Candida krusei ATCC 6258 incubated for 46 to 50 hrs by CLSI protocol based assay; assay type: functional, organism-based
Cryptococcus neoformans [2] = test: Antifungal activity against Cryptococcus neoformans ATCC 90113 incubated for 70 to 74 hrs by CLSI protocol based assay; assay type: functional, organism-based
Cryptococcus neoformans [3] = test: Antifungal activity against Cryptococcus neoformans ATCC 90113 assessed as minimum inhibitory concentration incubated for 70 to 74 hrs by CLSI protocol based assay; assay type: functional; conditions: time 70-74 hrs
Outline: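 Cryptococcus neoformans in Sabouraud dextrose broth at final 1.5 × 10^3, serially diluted samples in duplicate, final concentration 1/100th of stock. Read at 530 nm before and after 35 °C for 70–74 h. MIC is the lowest test concentration with no detectable growth.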

Cryptococcus neoformans [4] = test: Antifungal activity against Cryptococcus neoformans ATCC 90113 assessed as minimum fungicidal concentration incubated for 70 to 74 hrs by CLSI protocol based assay; assay type: functional; conditions: time 70-74 hrs
Outline: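 From clear wells of the Cryptococcus broth assay (Sabouraud dextrose, 35 °C, 70–74 h), 5 μL transferred to fresh medium and reincubated under the same conditions. MFC is the lowest concentration that kills the organism.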

Staphylococcus aureus [5] = test: Antibacterial activity against Staphylococcus aureus ATCC 29213 incubated for 16 to 20 hrs by CLSI protocol based assay; assay type: functional, organism-based
Staphylococcus aureus [6] = test: Antibacterial activity against Staphylococcus aureus ATCC 29213 assessed as minimum inhibitory concentration incubated for 16 to 20 hrs by CLSI protocol based assay; assay type: functional; conditions: time 16-20 hrs
Staphylococcus aureus [7] = test: Antibacterial activity against Staphylococcus aureus ATCC 29213 assessed as minimum bactericidal concentration incubated for 16 to 20 hrs by CLSI protocol based assay; assay type: functional; conditions: time 16-20 hrs
Staphylococcus aureus [8] = test: Antibacterial activity against methicillin-resistant Staphylococcus aureus ATCC 33591 incubated for 16 to 20 hrs by CLSI protocol based assay; assay type: functional, organism-based
Staphylococcus aureus [9] = test: Antibacterial activity against methicillin-resistant Staphylococcus aureus ATCC 33591 assessed as minimum inhibitory concentration incubated for 16 to 20 hrs by CLSI protocol based assay; assay type: functional; conditions: time 16-20 hrs
Staphylococcus aureus [10] = test: Antibacterial activity against methicillin-resistant Staphylococcus aureus ATCC 33591 assessed as minimum bactericidal concentration incubated for 16 to 20 hrs by CLSI protocol based assay; assay type: functional; conditions: time 16-20 hrs
Cryptococcus neoformans [11] = test: Synergistic antifungal activity against Cryptococcus neoformans H99 assessed as […] at 2 ug/ml incubated for 72 hrs by CLSI protocol based checkerboard assay; assay type: functional; conditions: dose 2 µg/ml
Outline: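 Checkerboard per CLSI. Overnight C. neoformans H99 culture diluted in RPMI 1640 with MOPS, pH 7.0, to final 1.0 × 10^4 CFU/mL. […] Single-agent, solvent and media controls included. OD 490 nm read before and after 30 °C for 72 h, normalized to solvent control. FIC ≤ 0.5 scored as synergy.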

Cryptococcus neoformans [12] = test: Synergistic antifungal activity against Cryptococcus neoformans H99 assessed as fold increase in amphotericin fungicidal activity at 2 ug/ml incubated for 48 hrs by CLSI protocol based yeast peptone dextrose agar plate method; assay type: functional; conditions: dose 2 µg/ml
Outline: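 Fungicidal read-out from the H99 checkerboard (RPMI/MOPS pH 7.0, 1.0 × 10^4 CFU/mL, 30 °C, 72 h). Plate shaken, then 2 μL from each well spotted on YPD agar and incubated at 30 °C for 48 h.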

Candida albicans = test: Antifungal activity against Candida albicans ATCC 90028 incubated for 46 to 50 hrs by CLSI protocol based assay; assay type: functional, organism-based
Nakaseomyces glabratus [13] = test: Antifungal activity against Candida glabrata ATCC 90030 incubated for 46 to 50 hrs by CLSI protocol based assay; assay type: functional, organism-based
Nakaseomyces glabratus [14] = test: Antifungal activity against Candida glabrata ATCC 90030 assessed as minimum inhibitory concentration incubated for 46 to 50 hrs by CLSI protocol based assay; assay type: functional; conditions: time 46-50 hrs
Outline: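 Candida strains in RPMI 1640/0.2% dextrose/0.03% glutamine/MOPS, pH 6.0. Inoculum 1.5 × 10^3, samples serially diluted from DMSO stocks, duplicate wells, final concentration 1/100th of stock. Read at 530 nm before and after 35 °C for 46–50 h. MIC taken as lowest test concentration with no detectable growth.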

Nakaseomyces glabratus [15] = test: Antifungal activity against Candida glabrata ATCC 90030 assessed as minimum fungicidal concentration incubated for 46 to 50 hrs by CLSI protocol based assay; assay type: functional; conditions: time 46-50 hrs
Outline: (§1)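 After the Candida broth microdilution (RPMI/MOPS pH 6.0, 35 °C, 46–50 h), 5 μL from each clear well moved to fresh medium and incubated again under the same conditions. MFC defined as the lowest test concentration that kills the organism.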

Pichia kudriavzevii [16] = test: Antifungal activity against Candida krusei ATCC 6258 assessed as minimum inhibitory concentration incubated for 46 to 50 hrs by CLSI protocol based assay; assay type: functional; conditions: time 46-50 hrs
Outline: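 Inoculum 1.5 × 10^3, samples serially diluted from DMSO stocks, duplicate wells, final concentration 1/100th of stock. Read at 530 nm before and after 35 °C for 46–50 h. MIC taken as lowest test concentration with no detectable growth.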

Pichia kudriavzevii [17] = test: Antifungal activity against Candida krusei ATCC 6258 assessed as minimum fungicidal concentration incubated for 46 to 50 hrs by CLSI protocol based assay; assay type: functional; conditions: time 46-50 hrs; outline: as §1
Cryptococcus neoformans [18] = test: Synergistic antifungal activity against Cryptococcus neoformans H99 assessed as fractional inhibitory concentration incubated for 72 hrs by CLSI protocol based checkerboard assay; assay type: functional
Outline: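 Checkerboard in RPMI 1640 buffered with MOPS pH 7.0. Final inoculum 1.0 × 10^4 CFU/mL from an overnight H99 culture. […] OD490 read before and after 72 h at 30 °C, normalized to solvent control. FIC ≤0.5 taken as synergy.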

CCCCCCCCCCCC[C@]1(C)C=C/C(=C2/C(=O)O[C@@H](CC(=O)OC)C2=O)O1 showed an IC50 (Pichia kudriavzevii [1]) of 20 µg/mL (≈ 47.6 µM), an IC50 (Cryptococcus neoformans [2]) of 0.63 µg/mL (≈ 1.5 µM) and an MIC (Cryptococcus neoformans [3]) of 1.25 µg/mL (≈ 2.97 µM). It also gave an MFC (Cryptococcus neoformans [4]) of 1.25 µg/mL (≈ 2.97 µM), an IC50 (Staphylococcus aureus [5]) of 1.08 µg/mL (≈ 2.57 µM) and an MIC (Staphylococcus aureus [6]) of 2.5 µg/mL (≈ 5.94 µM). For the same compound, the MBC (Staphylococcus aureus [7]) was 10 µg/mL (≈ 23.8 µM), the IC50 (Staphylococcus aureus [8]) was 0.71 µg/mL (≈ 1.69 µM) and the MIC (Staphylococcus aureus [9]) was 1.25 µg/mL (≈ 2.97 µM). For the same compound, the MBC (Staphylococcus aureus [10]) was 5 µg/mL (≈ 11.9 µM), the “fold change (FC)” value (Cryptococcus neoformans [11]) was 16 and the “fold change (FC)” value (Cryptococcus neoformans [12]) was 8.

Compound CCCCCCCCCCCC[C@]1(C)C=C/C(=C2/C(=O)O[C@@H](CC(=O)O)C2=O)O1 has an IC50 (Candida albicans) of 15.3 µg/mL (≈ 37.6 µM), an IC50 (Nakaseomyces glabratus [13]) of 2.85 µg/mL (≈ 7.01 µM) and an MIC (Nakaseomyces glabratus [14]) of 10 µg/mL (≈ 24.6 µM). The MFC (Nakaseomyces glabratus [15]) was 10 µg/mL (≈ 24.6 µM), the IC50 (Pichia kudriavzevii [1]) was 6.31 µg/mL (≈ 15.5 µM) and the MIC (Pichia kudriavzevii [16]) was 10 µg/mL (≈ 24.6 µM). The MFC (Pichia kudriavzevii [17]) was 10 µg/mL (≈ 24.6 µM), the IC50 (Cryptococcus neoformans [2]) was 0.37 µg/mL (≈ 0.91 µM) and the MIC (Cryptococcus neoformans [3]) was 0.63 µg/mL (≈ 1.55 µM). For the same compound, the MFC (Cryptococcus neoformans [4]) was 0.63 µg/mL (≈ 1.55 µM), the IC50 (Staphylococcus aureus [5]) was 0.44 µg/mL (≈ 1.08 µM) and the MIC (Staphylococcus aureus [6]) was 1.25 µg/mL (≈ 3.07 µM). For the same compound, the MBC (Staphylococcus aureus [7]) was 20 µg/mL (≈ 49.2 µM), the IC50 (Staphylococcus aureus [8]) was 0.39 µg/mL (≈ 0.959 µM) and the MIC (Staphylococcus aureus [9]) was 0.63 µg/mL (≈ 1.55 µM). The MBC (Staphylococcus aureus [10]) was 10 µg/mL (≈ 24.6 µM).

C[C@@H]1[C@H](O)[C@@H](C)/C=C/C=C/C=C/C=C/C=C/C=C/C=C/[C@H](O[C@@H]2O[C@H](C)[C@@H](O)[C@H](N)[C@@H]2O)C[C@@H]2O[C@](O)(C[C@@H](O)C[C@@H](O)[C@H](O)CC[C@@H](O)C[C@@H](O)CC(=O)O[C@H]1C)C[C@H](O)[C@H]2C(=O)O [AMPHOTERICIN B] showed an IC50 (Candida albicans) of 0.14 µg/mL (≈ 0.152 µM), an IC50 (Nakaseomyces glabratus [13]) of 0.21 µg/mL (≈ 0.227 µM) and an MIC (Nakaseomyces glabratus [14]) of 0.63 µg/mL (≈ 0.682 µM). The MFC (Nakaseomyces glabratus [15]) was 0.63 µg/mL (≈ 0.682 µM), the IC50 (Pichia kudriavzevii [1]) was 0.74 µg/mL (≈ 0.801 µM) and the IC50 (Cryptococcus neoformans [2]) was 0.35 µg/mL (≈ 0.379 µM). It also gave an MIC (Cryptococcus neoformans [3]) of 0.63 µg/mL (≈ 0.682 µM), an MFC (Cryptococcus neoformans [4]) of 0.63 µg/mL (≈ 0.682 µM) and an FIC (Cryptococcus neoformans [18]) of 0.3.
